MC4R ag barr = MC4R agonists recruiting beta-arrestin, primary screen, cell-based, luminescence, agonist arm of biased-ligand search | actives 0.98% (n = 360,000) | AID 540308, 2011 | Melanocortin receptor 4 (Homo sapiens), P32245 | activation, % at 8.9 µM | U2OS MC4R beta-arrestin complementation; percent of melanotan II response, DMSO zero;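 active means activation above a per-plate cutoff, the mean activation of sample wells on that plate plus 3 SD, cut at about 8% in these data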
EBI2 block = EBI2 receptor antagonists, beta-arrestin recruitment, primary screen, cell-based, luminescence, 7a,25-OHC stimulation, uHTS | 7a,25-OHC stimulated | inhibition, % at 5 µM | actives 0.81% (n = 360,000); in the data active means inhibition above about 38%;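 further: enzyme fragment complementation signal reports receptor beta-arrestin coupling in cells; 0% = agonist plus DMSO wells and 100% = wells without agonist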
HTR2A ag = mouse Htr2a agonists via beta-arrestin recruitment, primary screen, cell-based, luminescence; 5-hydroxytryptamine receptor 2A (Mus musculus), P35363; CHO-K1 mHTR2A beta-arrestin complementation; percent of 30 µM serotonin response; activation, % at 7.6 µM; actives 0.66% (n = 360,000);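 active means activation above a run cutoff, the mean activation of all tested compounds plus 3 SD, cut at about 14% in these data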;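 further: 0% = plate median of compound wells and 100% = 30 µM serotonin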
Target sequence (P35363 whole entry, looked up): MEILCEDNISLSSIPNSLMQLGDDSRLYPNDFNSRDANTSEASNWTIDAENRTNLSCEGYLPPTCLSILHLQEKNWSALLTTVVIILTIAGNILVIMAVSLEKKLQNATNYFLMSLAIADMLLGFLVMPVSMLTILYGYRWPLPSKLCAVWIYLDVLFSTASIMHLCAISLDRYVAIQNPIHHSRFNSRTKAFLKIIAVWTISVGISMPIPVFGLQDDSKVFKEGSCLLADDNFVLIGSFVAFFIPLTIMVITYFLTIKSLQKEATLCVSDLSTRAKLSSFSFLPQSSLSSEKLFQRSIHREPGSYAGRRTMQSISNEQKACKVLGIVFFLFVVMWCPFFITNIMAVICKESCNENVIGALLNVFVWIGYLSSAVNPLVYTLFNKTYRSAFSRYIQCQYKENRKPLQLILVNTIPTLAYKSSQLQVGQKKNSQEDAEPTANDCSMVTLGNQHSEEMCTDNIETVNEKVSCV
MC4R antagonist = MC4R antagonists of cAMP signaling, primary screen, cell-based, TR-FRET, antagonist arm of biased-ligand search | Melanocortin receptor 4 (Homo sapiens), P32245 | MC4R-expressing cells, MTII-stimulated cAMP, LANCE TR-FRET | inhibition, % at 6.5 µM | actives 0.48% (n = 360,000) | AID 540295, 2011;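 active means inhibition above its plate's cutoff, the mean of tested wells on that plate plus 3 SD, cut at about 29% in these data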;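 further: 0% = Melanotan II alone and 100% = Melanotan II plus saturating MCL0020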
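System: U2OS-MC4R stable cell line; Technique: Eu-cAMP/anti-cAMP TR-FRET, emission 671 nm; Repeats: single well per compound; Also added: Melanotan II; Dosing: one concentration, 6.5 µM nominal; Schedule: 30-min compound, 1-h challenge, 1-h detection, room temperature.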
Active calls of the source: *; . = no result given; ! = not active in a repeat. A selection: hits, their analogues and other compounds. The true share with any hit is near 2.8%.

SMILES	MC4R ag barr	EBI2 block	HTR2A ag	MC4R antagonist
Cc1ccc(S(=O)(=O)NCC(=O)OCC(=O)c2ccc(Br)s2)cc1	0	1	-1	17
O=C(O)COc1ccc(/C=C/C(=O)c2ccc(C3CCCCC3)cc2)cc1	8.8*	7	0	-9
O=C(/C=C/c1ccc(Br)cc1)c1ccc(NC2=NCCCS2)cc1	-7	78*	-9	-2
CCCCNC(=O)COC(=O)c1c2c(nc3ccccc13)/C(=C/c1cccs1)CC2	5	4	8	13
OC(c1ccccc1)c1nc(-c2cccc(C(F)(F)F)c2)cs1 (stereo not given)	9.5*	-3	-2	11
Cc1ccc(-n2nc3c(N4CCC(C(=O)NCc5ccccc5C)CC4)nnc(C)c3c2C)cc1	9.6*	10	-5	10
O=c1[nH]nnc2c1sc1nc(N3CCOCC3)c3c(c12)CCCC3	4	4	-4	10
Cc1cc(OCC(=O)N2CCOCC2)ccc1[N+](=O)[O-]	-3	2	9	-6
CCC(C)(C)c1ccc(OCCCC[n+]2cccc(C)c2)c(C(C)(C)CC)c1	19*	-3	-4	11
O=C(OCc1cc(=O)n2ccsc2n1)C1(c2ccccc2)CC1	-2	11	-3	2
Cc1ccc(OCC(=O)Nc2ccc(O)c(-c3nc4ccccc4o3)c2)cc1	8.6*	-6	-5	2
Cc1cn(-c2cc(C(=O)Nc3ccc(C)c(NC(=O)C(=O)c4c[nH]c5ccccc45)c3)cc(C(F)(F)F)c2)cn1	0	-4	17*!	0
CCc1nc2c(OCc3ccc(F)c(F)c3)cccn2c1N(C)C(=O)C1CC1	-2	0	-1	-1
COc1ccccc1CNC(=O)COC(=O)c1cc(=O)[nH]c2ccccc12	2	2	3	-8
O=C(O)c1ccc(S(=O)(=O)NC2CCCCCC2)cc1	-1	-8	-6	14
Cc1ccc(Nc2nc(N)nc(CCl)n2)c(C)c1	15*	-4	-2	11
Cc1ccc(-c2nc3ccccc3o2)cc1NC(=S)NC(=O)c1cccs1	23*	24	2	13
CC(=O)Nc1cc(-c2cccc(C(=O)N(C)C)c2)cn2c(-c3cccc(C(F)(F)F)c3)cnc12	7	19	9	12
Oc1c(Cl)cc(Cl)cc1/C=N/Nc1ncc(Br)cn1	-3	76*	-2	-2
Cc1cccc(Oc2cnn(C(C)(C)C)c(=O)c2Cl)c1	8.8*	-7	4	6
COc1ccc(CNC(=O)C[C@@H]2C[C@H]3c4cc(NC(=O)NC5CCCC5)ccc4O[C@H]3[C@H](CO)O2)cc1	0	2	1	8
CCC(Oc1cc(Cl)ccc1Cl)C(=O)NNC(=O)CCC(=O)O (stereo not given)	0	-4	2	17
CC(C)(C)c1ccc(OCCC(=O)Nc2ccc(N3CCOCC3)cc2N2CCOCC2)cc1	8.6*	7	-1	9
CN1/C(=C/C2CC(=O)N(c3ccc([N+](=O)[O-])cc3)C2=O)C(C)(C)c2ccccc21 (stereo not given)	-3	9	-1	15
CC(C)c1ccc(OCC(O)CN2CCN(c3ccccc3)CC2)cc1 (stereo not given)	8.9*!	10	8	-4
SMILES	MC4R ag barr	EBI2 block	HTR2A ag	MC4R antagonist
N#Cc1cc2c(nc1SCC(=O)Nc1sc3c(c1C#N)CCC3)CCC2	2	15	6	6
Cc1ccc(NC(=O)[C@@H]2O[C@H](CO)[C@@H](O)[C@H]2O)cc1C(F)(F)F	-2	-5	-6	-6
CCOC(=O)N1CCN(S(=O)(=O)c2ccc(C(=O)NNc3nc4cc(C)cc(C)c4s3)cc2)CC1	1	-5	23*	13
CC(C)(C)n1nnnc1C(c1cc2ccccc2o1)N1CCCCC1 (stereo not given)	.	0	-5	.
N#Cc1c(-c2ccccc2)nc(-c2ccccc2)nc1N1CCOCC1	3	11	-1	2
O=C(/C=C/c1cn(-c2ccccc2)nc1-c1ccccc1)Nc1ccc(C(=O)O)cc1	2	3	-1	16

High-throughput results from PubChem BioAssay.
